Source: ChEMBL document CHEMBL4177755, “Combating Drug-Resistant Fungi with Novel Imperfectly Amphipathic Palindromic Peptides” (J Med Chem, 2018)
Values after ≈ are worked out from the molar mass of the structure shown.

How the values were obtained:
Candida albicans [1] = assay: Fungicidal activity against Candida albicans SP3876 after 96 hrs; type: functional; details: SP3876, 96 h, read-out: MFC99.9
How it was run: (§1)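 After the 48 h, 28 °C broth microdilution in MOPS-buffered RPMI 1640 (inoculum (0.5−1) × 10^3 CFU/mL), 50 μL from each well was plated on YM agar for a further 48 h at 28 °C. MFC is the lowest concentration killing at least 99.9% of cells. Triplicate, three biological replicates.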

Erythrocyte = assay: Hemolytic activity in human RBC after 1 hr; type: ADME, cell-based
How it was run: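 Fresh human erythrocytes, diluted 10-fold in PBS pH 7.4, were mixed with equal volumes of peptide and held 1 h at 37 °C. After centrifugation at 1000g, supernatant hemoglobin was read at 576 nm. PBS set 0% and 0.1% Triton X-100 set 100% lysis. MHC is the concentration causing 10% hemolysis. At least three experiments were run, each in technical triplicate.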

[2] = system: Staphylococcus epidermidis; assay: Bactericidal activity against Staphylococcus epidermidis ATCC 12228; type: functional; details: read-out: MBC99.9
How it was run: (§2)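 Wells from the 24 h, 37 °C MHB microdilution plates (bacteria at a final (0.5−1) × 10^5 CFU/mL; peptide diluted in 0.2% BSA) were plated on agar and incubated overnight. MBC is the lowest concentration killing >99.9% of cells. Each test was reproduced at least 3 times.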

Candida albicans [3] = assay: Fungicidal activity against Candida albicans SP3902 after 96 hrs; type: functional; details: SP3902, 96 h, read-out: MFC99.9; how it was run: as §1
Candida parapsilosis [4] = assay: Antifungal activity against Candida parapsilosis cgmcc 2.3989 after 48 hrs by broth microdilution method; type: functional; details: Lodderomyces parapsilosis, cgmcc 2.3989, 48 h
How it was run: (§3)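 Modified CLSI M27-A2 broth microdilution. Yeast were suspended in MOPS-buffered RPMI 1640 at a final (0.5−1) × 10^3 CFU/mL and mixed 1:1 with peptide serially diluted in 0.2% BSA. Plates were incubated 48 h at 28 °C and read at A492. MIC is the lowest concentration giving 95% inhibition. Run in triplicate with three biological replicates.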

Candida albicans [5] = assay: Antifungal activity against Candida albicans cgmcc 2.2086 in presence of KCl by broth dilution method; type: functional
Escherichia coli [6] = assay: Antibacterial activity against Escherichia coli ATCC 25922 after 18 hrs in presence of MgCl2 by broth dilution method; type: functional; details: ATCC 25922, 18 h
Staphylococcus aureus [7] = assay: Antibacterial activity against Staphylococcus aureus ATCC 29213 after 24 hrs; type: functional; details: ATCC 29213, 24 h
How it was run: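 Modified NCCLS broth microdilution. Mid-log bacteria at (0.5−1) × 10^5 CFU/mL in MHB were mixed 1:1 with peptide serially diluted in 0.2% BSA and incubated 24 h at 37 °C. Absorbance was read at 492 nm; MIC is the lowest concentration inhibiting 95% of growth. At least 3 repeats.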

Staphylococcus aureus [8] = assay: Bactericidal activity against Staphylococcus aureus ATCC 25923; type: functional; details: read-out: MBC99.9; how it was run: as §2
Candida albicans [9] = assay: Antifungal activity against Candida albicans SP3931 after 48 hrs by broth microdilution method; type: functional; details: SP3931, 48 h
How it was run: (§4)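 Modified CLSI M27-A2 broth microdilution. Yeast at (0.5−1) × 10^3 CFU/mL in MOPS-buffered RPMI 1640 was mixed 1:1 with peptide serially diluted in 0.2% BSA and incubated 48 h at 28 °C. Absorbance was read at 492 nm; MIC is the lowest concentration inhibiting 95% of growth. Triplicate, three biological replicates.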

Candida tropicalis = assay: Antifungal activity against Candida tropicalis cgmcc 2.1975 after 48 hrs by broth microdilution method; type: functional; details: cgmcc 2.1975, 48 h; how it was run: as §3
Candida albicans [10] = assay: Fungicidal activity against fluconazole-resistant Candida albicans 56214 after 96 hrs; type: functional; details: Candida albicans, 56214, 96 h; read-out: MFC99.9; how it was run: as §1
Candida albicans [11] = assay: Antifungal activity against fluconazole-resistant Candida albicans 56214 after 48 hrs by broth microdilution method; type: functional; details: Candida albicans, 56214, 48 h; how it was run: as §4
Escherichia coli [12] = assay: Antibacterial activity against Escherichia coli ATCC 25922 after 18 hrs in presence of FeCl3 by broth dilution method; type: functional; details: ATCC 25922, 18 h
Escherichia coli [13] = assay: Bactericidal activity against Escherichia coli ATCC 25922; type: functional; details: read-out: MBC99.9; how it was run: as §2
Candida parapsilosis [14] = assay: Fungicidal activity against Candida parapsilosis cgmcc 2.3989 after 96 hrs; type: functional; details: Lodderomyces parapsilosis, cgmcc 2.3989, 96 h; read-out: MFC99.9
How it was run: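 Wells from the 48 h, 28 °C RPMI 1640/MOPS microdilution plates were plated on YM agar and incubated a further 48 h at 28 °C. MFC is the lowest concentration killing at least 99.9% of cells. Run in triplicate with three biological replicates.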

Escherichia coli [15] = assay: Bactericidal activity against Escherichia coli 1005; type: functional; details: read-out: MBC99.9; how it was run: as §2
Escherichia coli [16] = assay: Antibacterial activity against Escherichia coli ATCC 25922 after 18 hrs in presence of KCl by broth dilution method; type: functional; details: ATCC 25922, 18 h
Candida albicans [17] = assay: Antifungal activity against Candida albicans cgmcc 2.2086 in presence of NaCl by broth dilution method; type: functional
Escherichia coli [18] = assay: Antibacterial activity against Escherichia coli ATCC 25922 after 18 hrs in presence of ZnCl2 by broth dilution method; type: functional; details: ATCC 25922, 18 h
Escherichia coli [19] = assay: Antibacterial activity against Escherichia coli ATCC 25922 after 18 hrs in presence of CaCl2 by broth dilution method; type: functional; details: ATCC 25922, 18 h
Candida albicans [20] = assay: Antifungal activity against Candida albicans 14936 after 48 hrs by broth microdilution method; type: functional; details: Candida albicans, 14936, 48 h; how it was run: as §4
Candida albicans [21] = assay: Fungicidal activity against Candida albicans 58288 after 96 hrs; type: functional; details: Candida albicans, 58288, 96 h; read-out: MFC99.9; how it was run: as §1
Candida albicans [22] = assay: Antifungal activity against Candida albicans SP3876 after 48 hrs by broth microdilution method; type: functional; details: SP3876, 48 h; how it was run: as §4
[23] = system: Staphylococcus epidermidis; assay: Antibacterial activity against Staphylococcus epidermidis ATCC 12228 after 24 hrs; type: functional; details: ATCC 12228, 24 h
How it was run: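 Broth microdilution. Mid-log bacteria in MHB at a final (0.5−1) × 10^5 CFU/mL were mixed with equal volumes of peptide serially diluted in 0.2% BSA. Plates were incubated 24 h at 37 °C and read at A492. MIC is the lowest concentration inhibiting 95% of growth. Each test was repeated at least 3 times.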

Candida albicans [24] = assay: Fungicidal activity against fluconazole-resistant Candida albicans 17546 after 96 hrs; type: functional; details: Candida albicans, 17546, 96 h; read-out: MFC99.9; how it was run: as §1
Candida albicans [25] = assay: Fungicidal activity against Candida albicans SP3931 after 96 hrs; type: functional; details: SP3931, 96 h, read-out: MFC99.9; how it was run: as §1
Candida albicans [26] = assay: Antifungal activity against Candida albicans cgmcc 2.2086 after 48 hrs by broth microdilution method; type: functional; details: cgmcc 2.2086, 48 h; how it was run: as §4
Candida albicans [27] = assay: Antifungal activity against fluconazole-resistant Candida albicans 17546 after 48 hrs by broth microdilution method; type: functional; details: Candida albicans, 17546, 48 h; how it was run: as §4

Compound | MFC (Candida albicans [1]) | HC10 (Erythrocyte) | MBC [2] | MFC (Candida albicans [3]) | MIC95 (Candida parapsilosis [4]) | MIC (Candida albicans [5]) | MIC95 (Staphylococcus aureus [7]) | MBC (Staphylococcus aureus [8]) | MIC95 (Candida albicans [9]) | MIC95 (Candida tropicalis) | MFC (Candida albicans [10]) | MIC95 (Candida albicans [11]) | MBC (Escherichia coli [13]) | MFC (Candida parapsilosis [14]) | MBC (Escherichia coli [15]) | MIC (Candida albicans [17]) | MIC95 (Candida albicans [20]) | MFC (Candida albicans [21]) | MIC95 (Candida albicans [22]) | MIC95 [23] | also measured
H-RWWRRWRRWWR-NH2 | 2 µM | > 128 µM | 8 µM | 4 µM | 16 µM | 8 µM | 4 µM | 16 µM | 8 µM | 2 µM | 8 µM | 4 µM | 16 µM | 32 µM | 8 µM | 16 µM | 4 µM | 8 µM | 2 µM | 4 µM | MIC (Escherichia coli [6]): 8 µM; MIC (Escherichia coli [12]): 16 µM; MIC (Escherichia coli [16]): 16 µM; MIC (Escherichia coli [18]): 16 µM; MIC (Escherichia coli [19]): 32 µM; MFC (Candida albicans [24]): 4 µM; MFC (Candida albicans [25]): 16 µM; MIC95 (Candida albicans [26]): 4 µM; MIC95 (Candida albicans [27]): 4 µM
CC[C@H](C)[C@H](NC(=O)CN)C(=O)NCC(=O)N[C@@H](C)C(=O)N[C@H](C(=O)N[C@@H](CC(C)C)C(=O)N[C@@H](CCCCN)C(=O)N[C@H](C(=O)N[C@@H](CC(C)C)C(=O)N[C@H](C(=O)N[C@H](C(=O)NCC(=O)N[C@@H](CC(C)C)C(=O)N1CCC[C@H]1C(=O)N[C@@H](C)C(=O)N[C@@H](CC(C)C)C(=O)N[C@H](C(=O)N[C@@H](CO)C(=O)N[C@@H](Cc1c[nH]c2ccccc12)C(=O)N[C@H](C(=O)N[C@@H](CCCCN)C(=O)N[C@@H](CCCNC(=N)N)C(=O)N[C@@H](CCCCN)C(=O)N[C@@H](CCCNC(=N)N)C(=O)N[C@@H](CCC(N)=O)C(=O)N[C@@H](CCC(N)=O)C(N)=O)[C@@H](C)CC)[C@@H](C)CC)[C@@H](C)O)[C@@H](C)O)C(C)C)C(C)C [MELITTIN] | 4 µM (≈ 11.4 µg/mL) | 0.25 µM | 1 µM (≈ 2.85 µg/mL) | 2 µM (≈ 5.69 µg/mL) | 2 µM (≈ 5.69 µg/mL) | 4 µM | 8 µM (≈ 22.8 µg/mL) | 4 µM (≈ 11.4 µg/mL) | 8 µM (≈ 22.8 µg/mL) | 4 µM (≈ 11.4 µg/mL) | 4 µM (≈ 11.4 µg/mL) | 4 µM (≈ 11.4 µg/mL) | 2 µM (≈ 5.69 µg/mL) | 2 µM (≈ 5.69 µg/mL) | 2 µM (≈ 5.69 µg/mL) | 8 µM | 4 µM (≈ 11.4 µg/mL) | 4 µM (≈ 11.4 µg/mL) | 4 µM (≈ 11.4 µg/mL) | 0.5 µM (≈ 1.42 µg/mL) | MFC (Candida albicans [24]): 8 µM (≈ 22.8 µg/mL); MFC (Candida albicans [25]): 8 µM (≈ 22.8 µg/mL); MIC95 (Candida albicans [26]): 4 µM (≈ 11.4 µg/mL); MIC95 (Candida albicans [27]): 8 µM (≈ 22.8 µg/mL)
